Calls of active or inactive are those of the source. The rule behind the calls is not given here.
Tests used:
Mus musculus [1] = experiment: In vivo inhibition of MST1/2 in wild-type Mst1fl/fl Mst2fl/fl mouse assessed as high number in nuclear YAP-positive cells at 1 mg/kg, ip administrated daily for 7 days by immunohistochemical staining; assay type: functional, organism-based; settings: Liver, time 7.0 day
[2] = target: Aurora kinase A (Homo sapiens) (UniProt O14965); experiment: Inhibition of AURKA (unknown origin) assessed as remaining activity at 1 uM by Kinome scan method relative to control
In short: (§1)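 Active-site-dependent competition-binding (KINOMEscan) panel of 468 kinases, test compound at 1 μM (from a 10 mM DMSO stock). Read-out is ctrl% = (test signal − positive control signal)/(negative control signal − positive control signal) × 100. DMSO is the negative control (100%) and a control compound is the positive control (0%). Lower ctrl% means tighter binding.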

Mus musculus [3] = experiment: In vivo inhibition of MST1/2 in wild-type Mst1fl/fl Mst2fl/fl mouse assessed as decrease in MOB1 phosphorylation level at 1 mg/kg, ip administrated daily for 7 days by immunoblot analysis; assay type: functional, organism-based; settings: Liver, time 7.0 day
[4] = target: 5'-AMP-activated protein kinase catalytic subunit alpha-2 (Homo sapiens) (UniProt P54646); experiment: Inhibition of AMPK-alpha2 (unknown origin) assessed as remaining activity at 1 uM by Kinome scan method relative to control; in short: as §1
[5] = target: Phosphatidylinositol 4,5-bisphosphate 3-kinase catalytic subunit delta isoform (Homo sapiens) (UniProt O00329); experiment: Inhibition of PIK3CD (unknown origin) assessed as remaining activity at 1 uM by Kinome scan method relative to control
Chain of Phosphatidylinositol 4,5-bisphosphate 3-kinase catalytic subunit delta isoform (Homo sapiens) (O00329 whole entry, canonical isoform): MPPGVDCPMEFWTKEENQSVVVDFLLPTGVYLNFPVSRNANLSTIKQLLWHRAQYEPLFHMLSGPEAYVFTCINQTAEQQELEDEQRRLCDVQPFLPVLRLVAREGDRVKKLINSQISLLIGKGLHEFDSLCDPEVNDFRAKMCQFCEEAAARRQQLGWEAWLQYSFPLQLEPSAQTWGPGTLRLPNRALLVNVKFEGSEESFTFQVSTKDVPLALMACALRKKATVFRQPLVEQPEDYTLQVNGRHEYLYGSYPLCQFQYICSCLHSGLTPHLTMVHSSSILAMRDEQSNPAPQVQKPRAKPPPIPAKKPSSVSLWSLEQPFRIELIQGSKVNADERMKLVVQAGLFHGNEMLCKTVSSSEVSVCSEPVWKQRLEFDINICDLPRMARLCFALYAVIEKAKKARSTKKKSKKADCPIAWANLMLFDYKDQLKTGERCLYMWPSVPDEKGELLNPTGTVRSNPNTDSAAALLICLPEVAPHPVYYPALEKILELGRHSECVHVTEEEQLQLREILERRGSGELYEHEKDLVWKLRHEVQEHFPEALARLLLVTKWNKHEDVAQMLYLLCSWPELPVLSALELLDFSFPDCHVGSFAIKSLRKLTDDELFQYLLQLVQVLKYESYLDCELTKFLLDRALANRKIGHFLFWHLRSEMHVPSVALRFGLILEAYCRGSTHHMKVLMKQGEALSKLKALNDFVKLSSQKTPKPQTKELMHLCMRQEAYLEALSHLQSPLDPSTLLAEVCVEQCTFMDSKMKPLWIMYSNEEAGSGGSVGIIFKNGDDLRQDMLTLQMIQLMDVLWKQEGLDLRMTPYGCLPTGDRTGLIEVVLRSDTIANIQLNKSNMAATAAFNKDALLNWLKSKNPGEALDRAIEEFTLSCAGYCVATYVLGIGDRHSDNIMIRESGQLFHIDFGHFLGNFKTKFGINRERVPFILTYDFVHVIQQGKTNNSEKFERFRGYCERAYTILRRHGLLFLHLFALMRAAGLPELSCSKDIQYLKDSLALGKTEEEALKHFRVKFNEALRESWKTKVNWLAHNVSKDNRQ

[6] = target: Casein kinase I isoform gamma-1 (Homo sapiens) (UniProt Q9HCP0); experiment: Inhibition of CSNK1G1 (unknown origin) assessed as remaining activity at 1 uM by Kinome scan method relative to control
In short: (§2)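 Active-site-dependent competition-binding profiling (KINOMEscan) at 1 μM against a 468-kinase panel; compound supplied from a 10 mM DMSO stock. Read-out is ctrl% = (test signal − positive control signal)/(negative control signal − positive control signal) × 100. DMSO is the negative control (100%) and a control compound the positive control (0%). Lower ctrl% means tighter binding.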

Mus musculus [7] = experiment: In vivo inhibition of MST1/2 in mouse assessed as YAP phosphorylation level at 1 mg/kg, ip administration and measured after between 1.5 to 6 hrs by immunoblot analysis; assay type: functional, organism-based; settings: time 1.5-6 hrs
In short: (§3)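 Wild-type mice received 1 mg/kg intraperitoneally, with vehicle of 0.1% citric acid aqueous solution containing 20% Kolliphor HS 15. Livers were harvested over 0–12 h and lysates immunoblotted for p-MOB1 and p-YAP, normalized to control. Means ± SD, n = 3.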

Mus musculus [8] = experiment: In vivo inhibition of MST1/2 in mouse assessed as MOB1 phosphorylation level at 1 mg/kg, ip administration and measured after between 1.5 to 6 hrs by immunoblot analysis; assay type: functional, organism-based; settings: time 1.5-6 hrs; in short: as §3
[9] = target: Calcium/calmodulin-dependent protein kinase type IV (Homo sapiens) (UniProt Q16566); experiment: Inhibition of CAMK4 (unknown origin) assessed as remaining activity at 1 uM by Kinome scan method relative to control; in short: as §2
[10] = target: Activin receptor type-2B (Homo sapiens) (UniProt Q13705); experiment: Inhibition of ACVR2B (unknown origin) assessed as remaining activity at 1 uM by Kinome scan method relative to control; in short: as §1
[11] = target: Rho-associated protein kinase 2 (Homo sapiens) (UniProt O75116); experiment: Inhibition of ROCK2 (unknown origin) assessed as remaining activity at 1 uM by Kinome scan method relative to control
Chain of Rho-associated protein kinase 2 (Homo sapiens) (O75116 whole entry, looked up): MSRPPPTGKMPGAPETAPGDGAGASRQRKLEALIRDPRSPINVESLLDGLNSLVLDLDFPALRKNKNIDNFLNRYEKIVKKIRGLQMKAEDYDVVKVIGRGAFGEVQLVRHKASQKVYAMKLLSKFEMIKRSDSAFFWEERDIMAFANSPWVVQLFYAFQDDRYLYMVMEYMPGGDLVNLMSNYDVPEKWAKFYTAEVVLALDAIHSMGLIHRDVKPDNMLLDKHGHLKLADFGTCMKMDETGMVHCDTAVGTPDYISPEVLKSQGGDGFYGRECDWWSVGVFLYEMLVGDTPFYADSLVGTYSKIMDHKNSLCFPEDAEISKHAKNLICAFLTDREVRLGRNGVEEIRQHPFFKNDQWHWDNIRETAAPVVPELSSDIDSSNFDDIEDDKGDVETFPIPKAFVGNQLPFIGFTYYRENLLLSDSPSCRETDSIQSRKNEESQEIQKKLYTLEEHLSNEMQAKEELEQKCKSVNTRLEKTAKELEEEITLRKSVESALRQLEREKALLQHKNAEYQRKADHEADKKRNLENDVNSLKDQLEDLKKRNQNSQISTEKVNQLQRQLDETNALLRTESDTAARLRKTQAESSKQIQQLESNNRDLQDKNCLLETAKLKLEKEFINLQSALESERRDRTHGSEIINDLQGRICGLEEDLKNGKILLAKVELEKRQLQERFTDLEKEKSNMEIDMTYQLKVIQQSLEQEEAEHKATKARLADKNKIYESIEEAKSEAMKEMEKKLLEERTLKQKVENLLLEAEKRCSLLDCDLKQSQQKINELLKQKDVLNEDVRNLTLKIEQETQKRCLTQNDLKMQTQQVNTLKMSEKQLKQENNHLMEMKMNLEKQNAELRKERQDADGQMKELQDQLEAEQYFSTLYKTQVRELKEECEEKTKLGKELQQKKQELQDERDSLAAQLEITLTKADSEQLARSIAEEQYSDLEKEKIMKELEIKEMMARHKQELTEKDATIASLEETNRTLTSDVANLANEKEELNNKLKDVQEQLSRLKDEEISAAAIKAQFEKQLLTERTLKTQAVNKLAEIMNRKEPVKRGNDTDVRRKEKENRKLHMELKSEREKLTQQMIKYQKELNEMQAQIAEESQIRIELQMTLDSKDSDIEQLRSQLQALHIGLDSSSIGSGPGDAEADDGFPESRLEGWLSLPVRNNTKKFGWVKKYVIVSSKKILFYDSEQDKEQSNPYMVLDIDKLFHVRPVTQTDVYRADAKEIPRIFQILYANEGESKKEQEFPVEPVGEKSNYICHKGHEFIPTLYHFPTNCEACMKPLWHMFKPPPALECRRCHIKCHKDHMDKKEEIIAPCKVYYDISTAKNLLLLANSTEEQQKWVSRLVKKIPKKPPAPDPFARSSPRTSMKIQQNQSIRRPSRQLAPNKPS

[12] = target: Mitogen-activated protein kinase 12 (Homo sapiens) (UniProt P53778); experiment: Inhibition of P38gamma (unknown origin) assessed as remaining activity at 1 uM by Kinome scan method relative to control
Chain of Mitogen-activated protein kinase 12 (Homo sapiens) (P53778 whole entry): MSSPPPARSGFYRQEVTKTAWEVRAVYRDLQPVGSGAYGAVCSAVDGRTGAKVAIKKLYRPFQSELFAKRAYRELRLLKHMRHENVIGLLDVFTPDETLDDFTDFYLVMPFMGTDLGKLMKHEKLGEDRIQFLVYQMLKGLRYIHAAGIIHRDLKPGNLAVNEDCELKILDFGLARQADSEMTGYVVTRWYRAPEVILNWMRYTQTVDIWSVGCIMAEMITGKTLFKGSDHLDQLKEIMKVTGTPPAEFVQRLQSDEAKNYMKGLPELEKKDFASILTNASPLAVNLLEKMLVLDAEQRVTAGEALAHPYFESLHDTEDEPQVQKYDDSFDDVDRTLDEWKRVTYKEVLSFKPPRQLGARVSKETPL

[13] = target: Serine/threonine-protein kinase BRSK2 (Homo sapiens) (UniProt Q8IWQ3); experiment: Inhibition of BRSK2 (unknown origin) assessed as remaining activity at 1 uM by Kinome scan method relative to control; in short: as §1
Chain of Serine/threonine-protein kinase BRSK2 (Homo sapiens) (Q8IWQ3 whole entry): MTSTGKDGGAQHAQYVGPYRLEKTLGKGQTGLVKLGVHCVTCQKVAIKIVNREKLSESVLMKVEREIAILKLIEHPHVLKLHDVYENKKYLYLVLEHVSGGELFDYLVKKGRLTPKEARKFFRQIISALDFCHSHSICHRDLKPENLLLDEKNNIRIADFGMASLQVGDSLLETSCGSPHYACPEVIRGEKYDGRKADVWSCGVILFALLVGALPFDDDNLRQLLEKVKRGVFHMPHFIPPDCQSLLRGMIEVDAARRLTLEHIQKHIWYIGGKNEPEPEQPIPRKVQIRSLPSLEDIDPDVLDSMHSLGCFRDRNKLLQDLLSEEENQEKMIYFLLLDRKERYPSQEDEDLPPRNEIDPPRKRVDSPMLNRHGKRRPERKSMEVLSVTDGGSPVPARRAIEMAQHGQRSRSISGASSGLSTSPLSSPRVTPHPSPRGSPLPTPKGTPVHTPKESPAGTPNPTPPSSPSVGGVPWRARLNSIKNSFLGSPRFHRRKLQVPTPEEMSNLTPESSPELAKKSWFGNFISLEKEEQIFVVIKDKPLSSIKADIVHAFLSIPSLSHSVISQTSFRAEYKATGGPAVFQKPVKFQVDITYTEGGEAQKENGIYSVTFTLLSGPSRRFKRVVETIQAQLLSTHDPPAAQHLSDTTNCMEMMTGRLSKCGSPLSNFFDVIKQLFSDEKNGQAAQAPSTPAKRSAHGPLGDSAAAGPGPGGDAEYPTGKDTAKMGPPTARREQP

[14] = target: Phosphatidylinositol 4-phosphate 5-kinase type-1 gamma (Homo sapiens, UniProt O60331); experiment: Inhibition of PIP5K1C (unknown origin) assessed as remaining activity at 1 uM by Kinome scan method relative to control
[15] = AUC (0 to infinity) in male Sprague-Dawley rat at 10 mg/kg, po measured for 24 hrs by LC-MS/MS analysis; assay type: ADME, organism-based; settings: in vivo
In short: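 Sprague-Dawley rats, single intravenous or oral dose. Parameters (half-life, AUC, bioavailability) reported in a supplementary table.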

[16] = target: Ribosomal protein S6 kinase alpha-6 (Homo sapiens) (UniProt Q9UK32); experiment: Inhibition of N-terminal kinase domain RSK4 (unknown origin) assessed as remaining activity at 1 uM by Kinome scan method relative to control
[17] = target: Insulin receptor (Homo sapiens) (UniProt P06213); experiment: Inhibition of INSR (unknown origin) assessed as remaining activity at 1 uM by Kinome scan method relative to control
[18] = target: Proto-oncogene tyrosine-protein kinase ROS (Homo sapiens) (UniProt P08922); experiment: Inhibition of ROS1 (unknown origin) assessed as remaining activity at 1 uM by Kinome scan method relative to control
[19] = test system: Hepatocyte growth factor receptor (Homo sapiens), P08581 [M1250T]; experiment: Inhibition of MET M1250T mutant (unknown origin) assessed as remaining activity at 1 uM by Kinome scan method relative to control
[20] = target: Serine/threonine-protein kinase TAO3 (Homo sapiens, UniProt Q9H2K8); experiment: Binding affinity to TAOK3 (unknown origin) assessed as dissociation constant
Chain of Serine/threonine-protein kinase TAO3 (Q9H2K8 whole entry): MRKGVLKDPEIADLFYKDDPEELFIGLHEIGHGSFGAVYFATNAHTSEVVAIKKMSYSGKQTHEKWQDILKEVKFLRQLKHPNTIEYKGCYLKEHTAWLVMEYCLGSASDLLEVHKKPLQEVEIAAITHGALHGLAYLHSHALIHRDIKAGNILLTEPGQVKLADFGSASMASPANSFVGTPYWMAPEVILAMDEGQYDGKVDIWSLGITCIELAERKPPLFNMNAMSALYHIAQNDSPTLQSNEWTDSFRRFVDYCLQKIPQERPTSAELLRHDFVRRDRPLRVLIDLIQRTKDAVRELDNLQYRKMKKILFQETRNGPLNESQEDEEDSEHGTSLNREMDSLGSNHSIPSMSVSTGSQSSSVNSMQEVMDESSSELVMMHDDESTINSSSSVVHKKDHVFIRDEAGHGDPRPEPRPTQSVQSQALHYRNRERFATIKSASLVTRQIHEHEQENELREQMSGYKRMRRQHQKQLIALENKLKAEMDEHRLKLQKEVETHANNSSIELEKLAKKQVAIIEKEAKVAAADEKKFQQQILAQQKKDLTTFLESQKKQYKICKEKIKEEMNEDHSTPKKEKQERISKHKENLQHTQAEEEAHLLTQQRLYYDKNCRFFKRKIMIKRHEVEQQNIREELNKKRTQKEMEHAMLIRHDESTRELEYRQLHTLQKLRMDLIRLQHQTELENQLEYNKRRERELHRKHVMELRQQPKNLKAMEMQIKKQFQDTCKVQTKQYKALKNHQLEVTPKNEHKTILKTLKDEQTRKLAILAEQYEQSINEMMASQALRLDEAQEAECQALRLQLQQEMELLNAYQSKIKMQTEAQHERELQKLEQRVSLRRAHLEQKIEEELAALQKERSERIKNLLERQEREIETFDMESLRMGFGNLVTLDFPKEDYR

[21] = target: Peripheral plasma membrane protein CASK (Homo sapiens) (UniProt O14936); experiment: Inhibition of CASK (unknown origin) assessed as remaining activity at 1 uM by Kinome scan method relative to control; in short: as §2
[22] = target: Serine/threonine-protein kinase 24 (Homo sapiens, UniProt Q9Y6E0); experiment: Binding affinity to MST3 (unknown origin) assessed as dissociation constant
Chain of Serine/threonine-protein kinase 24 (Q9Y6E0 whole entry): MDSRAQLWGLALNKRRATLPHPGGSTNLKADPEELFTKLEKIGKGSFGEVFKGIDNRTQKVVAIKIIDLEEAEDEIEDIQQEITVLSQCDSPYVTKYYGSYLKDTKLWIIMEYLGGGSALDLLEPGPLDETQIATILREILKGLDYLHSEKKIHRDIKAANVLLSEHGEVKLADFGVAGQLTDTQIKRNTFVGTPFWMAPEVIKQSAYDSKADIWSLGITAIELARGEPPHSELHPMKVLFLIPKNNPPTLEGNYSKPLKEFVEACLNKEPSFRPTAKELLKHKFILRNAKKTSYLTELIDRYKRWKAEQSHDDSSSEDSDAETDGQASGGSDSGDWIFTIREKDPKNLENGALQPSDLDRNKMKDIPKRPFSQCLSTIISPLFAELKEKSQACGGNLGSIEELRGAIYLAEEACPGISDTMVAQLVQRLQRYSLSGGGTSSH

[23] = target: Mitogen-activated protein kinase kinase kinase kinase 1 (Homo sapiens) (UniProt Q92918); experiment: Inhibition of HPK1 (unknown origin) assessed as remaining activity at 1 uM by Kinome scan method relative to control
[24] = target: Microtubule-associated serine/threonine-protein kinase 1 (Homo sapiens) (UniProt Q9Y2H9); experiment: Inhibition of MAST1 (unknown origin) assessed as remaining activity at 1 uM by Kinome scan method relative to control
Mus musculus [25] = experiment: Anti-colitis activity against DSS-induced mouse assessed as cancerous phenotype at 1 mg/kg, ip administrated daily for 1 week; assay type: functional, organism-based; settings: Colon, time 1.0 weeks
In short: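 DSS given orally for 7 days. Mice received 1 mg/kg intraperitoneally daily for 1 week. Animals were followed for more than 10 months for cancerous phenotypes.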

[26] = test system: Epidermal growth factor receptor (Homo sapiens), P00533 [L858R]; experiment: Inhibition of EGFR L858R mutant (unknown origin) assessed as remaining activity at 1 uM by Kinome scan method relative to control
[27] = target: Receptor tyrosine-protein kinase erbB-4 (Homo sapiens) (UniProt Q15303); experiment: Inhibition of ERBB4 (unknown origin) assessed as remaining activity at 1 uM by Kinome scan method relative to control

With `CN1C(=O)c2sccc2N(C)c2nc(Nc3ccc(S(N)(=O)=O)cc3)ncc21` the inhibition (Mus musculus [1]) was “Active”, the Activity [2] was 0.05% and the inhibition (Mus musculus [3]) was “Active”. It also gave an Activity [4] of 100%, an Activity [5] of 47% and an Activity [6] of 79%. The inhibition (Mus musculus [7]) was “Active”, the inhibition (Mus musculus [8]) was “Active” and the Activity [9] was 100%. For the same compound, the Activity [10] was 100%, the Activity [11] was 96% and the Activity [12] was 48%. The Activity [13] was 99%, the Activity [14] was 10% and the AUC(0-inf) [15] was 1040 ng·h/mL. For the same compound, the Activity [16] was 66%, the Activity [17] was 98% and the Activity [18] was 100%. It also gave an Activity [19] of 81%, a Kd [20] of 610 nM and an Activity [21] of 78%. The Kd [22] was 18 nM, the Activity [23] was 79% and the Activity [24] was 80%. For the same compound, the Activity (Mus musculus [25]) was “Active”, the Activity [26] was 100% and the Activity [27] was 79%.

Source: ChEMBL document CHEMBL5705905, “Pharmacological targeting of kinases MST1 and MST2 augments tissue repair and regeneration” (Sci Transl Med, 2016)
